A selection: hits, their analogues and other compounds. The true share with any hit is near 12%.
Diaph inh CS = diaphorase inhibitors and chemical oxidizers, primary screen, counter-screen for diaphorase-coupled primary assays, biochemical, uHTS, resorufin fluorescence. diaphorase resazurin-to-resorufin fluorescence, NADH, 16 min; bacterial (C. kluyveri) enzyme, not human. inhibition, % at 20 µM. hit rate 0.69% among 190,000;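 active = primary screen inhibition at 20 µM above a set limit, cut at about 50% in these data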;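 also: plate controls were DMSO with full reaction for no effect and wells lacking NADH for full effect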
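Assay system: diaphorase enzyme from Clostridium kluyveri. Quantity: enzyme working solution with 0.14 U/mL diaphorase. Schedule: reaction incubation of 16 min at room temperature. Technique: resorufin fluorescence, excitation 544 nm, emission 590 nm. Controls: No-NADH positive control and DMSO neutral control.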
WT yeast gro inh = growth inhibition of WT strain, primary screen, mitochondrial fusion inhibitor project, WT and mutant strains, chemical genetic. inhibition, % at 10 µM. AID 1362, 2008. mitochondrial fusion phenotypic screen. hit rate 2.1% among 190,000; in the data active = inhibition above about 58%; tested in S. cerevisiae
ROMK mod = ROMK potassium channel modulators, primary screen, cell-based, thallium flux, MLSMR library. ATP-sensitive inward rectifier potassium channel 1 (Homo sapiens), P48048. B-score at 10 µM. hit rate 2% among 130,000. Tet-inducible ROMK, thallium flux fluorescence; actives lie on both sides;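 active = signal ratio slope over the read window, or its plate-corrected B-score, at least 3 SD from the plate mean, either direction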;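 also: B-score of the F/F0 ratio slope over 7 to 12 s after thallium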
Target sequence (P48048 whole entry, looked up): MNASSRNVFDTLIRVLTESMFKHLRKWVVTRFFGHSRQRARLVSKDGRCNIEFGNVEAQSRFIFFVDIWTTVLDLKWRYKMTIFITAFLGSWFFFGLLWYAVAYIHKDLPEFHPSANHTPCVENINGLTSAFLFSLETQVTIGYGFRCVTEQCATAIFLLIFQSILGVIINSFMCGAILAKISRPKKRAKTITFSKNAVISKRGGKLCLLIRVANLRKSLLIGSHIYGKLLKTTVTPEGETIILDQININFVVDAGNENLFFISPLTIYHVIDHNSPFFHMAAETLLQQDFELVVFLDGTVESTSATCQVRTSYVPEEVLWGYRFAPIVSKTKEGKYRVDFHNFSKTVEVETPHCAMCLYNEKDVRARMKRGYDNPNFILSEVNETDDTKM
Diaph act CS = compounds boosting diaphorase resazurin reduction – biochemical, uHTS, resorufin fluorescence, counter-screen for diaphorase-coupled primary assays, primary screen; AID 1229, 2008; activation factor at 20 µM; hit rate 0.005% among 190,000; Diaphorase/resazurin coupled assay, 16 min; stronger effect = higher value; 1 = vehicle wells, 0 = NADH-free wells;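 active = diaphorase activity raised at least twofold by the compound at 20 µM; inactive = activation factor below 2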
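Material: purified diaphorase enzyme from Clostridium kluyveri / Medium: HEPES pH 7.4 buffer with MgCl2 and Tween 20 / Schedule: enzyme reaction of 16 min at room temperature / Measured by: resorufin fluorescence, excitation 544 nm, emission 590 nm / Evaluation: rise in resorufin formation, marking diaphorase activation or chemical reduction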
L major viab = Leishmania major promastigote growth inhibition, primary screen; hit rate 9% among 200,000; inhibition, % at 10 µM; AID 1063, 2008; Leishmania major promastigotes, resazurin fluorescence viability; in the data active = inhibition above about 50%;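 also: promastigotes grown with compound for 44 hours at 28 °C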
Cl transport mod = KCC2 cotransporter modulators, thallium flux, primary screen, cell-based, HEK293 KCC2, FluoZin-2 fluorescence, MLSMR; Solute carrier family 12 member 5 (Homo sapiens), Q9H2X9; KCC2 cells, thallium flux FluoZin-2 fluorescence; B-score of Tl+ flux slope (higher = more flux/activation; lower = inhibition) at 10 µM; hit rate 2.2% among 190,000;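 active = thallium flux slope and its plate-corrected score both differing from the plate sample mean at a set confidence after two filtering rounds, in either direction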;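 also: slope of fluorescence scaled to starting intensity during 10 to 20 s after thallium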
* hit, by the source's call; i = inactive; x = no result given; ! = repeats disagree.

SMILES	Diaph inh CS	WT yeast gro inh	ROMK mod	Diaph act CS	L major viab	Cl transport mod
CN(Cc1cc(=O)n2ccsc2n1)c1ccccc1	-12	-6	x	1.1	3	-0.45
CCOc1cc2c3c(c1)C1(C(=O)N3C(C)(C)CC2C)C(C#N)=C(N)N2C(=C1C#N)Nc1ccccc12 (stereo not given)	29	19	-0.57	0.7	66*	0.48
CCCCC(=O)Nc1cccc(-c2nc3ncccc3o2)c1	6	4	x	0.9	100*	0.19
COc1cc(/C=C2\SC(=O)N(Cc3ccc(Cl)cc3)C2=O)cc([N+](=O)[O-])c1O	87*	56	1.3	0.1	3	-2.2
CCOC(=O)c1c(-c2cccc3ccccc23)csc1NC(=O)C1C2CCC(O2)C1C(=O)O (stereo not given)	21	8	x	0.8	-1	0.63
CNCCC1Sc2ccccc2Oc2ccccc21 (stereo not given)	4	5	-1.9	1	95*	-0.12
CC(=O)Nc1cccc(C(=O)N/N=C/c2ccccc2F)c1	7	-7	0.32	0.9	83*	0.026
COc1ccc(-n2c(/C=C3\C(=O)N(C)c4ccccc43)nc3ccccc3c2=O)cc1	x	x	x	x	x	-0.69
NC(=O)N/N=C\c1cc(Br)ccc1O	16	-14	-1.5	0.8	-12	0.0035
NC(=O)CNC(=O)[C@@H]1CC2(CC(c3ccccc3)=NO2)CN1C(=O)c1ccc(Br)cc1 (stereo not given in full)	12	-15	-0.11	0.9	-6	0.099
CC1(C)Cc2ccccc2-c2nnc(-c3ccccn3)n21	-6	12	x	1.1	-2	-0.038
N#Cc1c(-c2cccc(Br)c2)cc(-c2ccco2)[nH]c1=O	67*	11	1.8	0.3	-1	-1.8
N#CCCN(C(=O)CSc1ccc2c(c1)OCCO2)c1ccc(F)cc1	15	0	x	0.9	87*	0.31
O=C(CNc1ccc2ccccc2c1)N/N=C/C=C/c1cccc([N+](=O)[O-])c1	9	3	x	0.9	0	-0.16
O=S(=O)(NNc1ccc(Cl)nn1)c1ccc(F)cc1	12	-4	x	0.9	91*	0.14
O=C(CN1C(=O)c2cccc3cccc1c23)N1CCN(Cc2ccc3c(c2)OCO3)CC1	10	13	x	0.9	88*	-0.86
CC1CCCN(C(=S)SCC(=O)c2cc(Br)cc(Br)c2O)C1 (stereo not given)	62*	12	0.91	0.4	15	-0.68
Cc1ccc(C(=O)NCCCc2ccccc2)c(C)c1	9	-5	0.17	0.9	9	-1.7
CN1CCN(S(=O)(=O)c2cccc(C(=O)Nc3sc4c(c3-c3nc5ccccc5[nH]3)CCCC4)c2)CC1	22	5	x	0.8	98*	0.47
Cc1ccc(OCC(=O)c2ccc3c(c2)CCCC3)cc1C	19	58*	x	0.8	-3	-1.1
COc1ccc(-c2[nH]c(-c3ccc(SC)cc3)nc2SCC(=O)Nc2nccs2)cc1	22	19	0.41	0.8	96*	-0.41
O=S(=O)(Nc1cc(Sc2cccc3cccnc23)c(O)c2ccccc12)c1ccc(F)cc1	26	50	x	0.7	100*	48*
CCn1ccnc1CN(C)Cc1cn(-c2cccc(C)c2)nc1-c1cccc(F)c1	20	65	0.47	0.8	99*	x
COC(=O)C1=NN(c2cccc(C)c2)C2C(=O)N(c3ccccc3OC)C(=O)C12 (stereo not given)	10	-10	x	0.9	-4	0.058
Cn1c(O)c(N=Nc2nc(-c3ccccc3)cs2)c2ccccc21	18	7	2.8*	0.8	66*	52*
SMILES	Diaph inh CS	WT yeast gro inh	ROMK mod	Diaph act CS	L major viab	Cl transport mod
COc1ccc(NC2=C(C(C)=O)C(c3ccccc3)C(C(C)=O)C(C)(O)C2)cc1 (stereo not given)	x	x	0.029	x	x	-0.3
Cc1oncc1C(=O)NC(C)C	14	-1	-0.064	0.9	-2	x
CCN(CC)c1ccc(/C=C(\C#N)c2ccccn2)cc1	10	68*	1.8	0.9	12	-0.55
CCCCN1C(=O)CC(C(=O)OCC)=C1C	x	x	x	x	x	1.3
Cc1ccc(NC(=S)NCCC2=CCCCC2)cc1	7	68*	-0.76	0.9	17	0.66
Cc1ccc(NC(=O)c2ccccc2Cl)c(Cl)c1	9	2	0.31	0.9	3	0.008
Cc1noc(NS(=O)(=O)c2ccc(NC(=O)C(CC(C)C)N3C(=O)c4ccccc4C3=O)cc2)c1C (stereo not given)	x	x	x	x	x	0.71
Cc1ccccc1N1CCN(C(=S)c2ccccc2)CC1	14	53	-0.025	0.9	57*	-0.039
CCN(CC)c1ccc(/C=C2/SC(=O)N(C(C)C)C2=O)o1	25	57	x	0.7	99*	i
O=C(NN1C(=O)c2ccccc2NC1c1ccccn1)c1ccc([N+](=O)[O-])cc1 (stereo not given)	4	15	x	1	27	-0.39
COc1cc(OC)cc(-c2nc3ccccc3c(=O)o2)c1	21	-14	x	0.8	-1	1.4
COc1ccc(S(=O)(=O)Oc2ccc3ccccc3c2)cc1	19	60*	0.82	0.8	48	-1.2
COC(=O)c1ccc(C2CC(=O)Nc3cc(OC)c(OC)c(OC)c32)cc1 (stereo not given)	21	1	-0.75	0.8	8	x
O=C(C1=C[C@@H](C2CC2)C[C@@H](OCCCCO)O1)N1CCN(Cc2ccc3c(c2)OCO3)CC1	-3	-2	x	1	-3	-0.41
Cc1onc(-c2ccccc2Cl)c1C(=O)N(Cc1nc(-c2ccccc2)no1)C1CCCCC1	15	44	x	0.9	54*	x
CCOc1c(Cl)cc(CNCc2ccncc2)cc1OC	-2	9	0.14	1	84*	-1.6
O=C(Nc1cccc(Cl)c1N1CCCC1)c1ccc([N+](=O)[O-])o1	2	16	-0.54	1	87*	-0.33
COc1ccc(NC(=O)N(Cc2cccnc2)Cc2ccccc2Cl)c(OC)c1	x	-1	x	x	46	0.059
CCCCNc1c2c3c(cccc3n(C)c1=O)C(=O)c1ccccc1-2	25	64*	x	0.8	6	i
O=C1C2C3C=CC(C3)C2C(=O)N1c1cccc2cccnc12 (stereo not given)	11	-10	1.1	0.9	-3	0.27
COc1cc(/C=N/N2CCOCC2)ccc1OCc1ccc(Cl)cc1	18	14	-2.4	0.8	-11	-0.88
O=C(O)c1cccnc1SC1CC(=O)N(c2ccccc2)C1=O (stereo not given)	x	x	1.1	x	x	0.9
CCOc1cc(-c2nc(C)c(C(C)=O)n2O)ccc1OCC(=O)Nc1ccccc1	1	32	-0.033	1	-2	-0.064
